ChEMBL document CHEMBL1127635, “Thiopyrano[2,3,4-cd]indoles as 5-lipoxygenase inhibitors: synthesis, biological profile, and resolution of 2-[2-[1-(4-chlorobenzyl)-4-methyl-6-[(5-phenylpyridin-2-yl)methoxy]-4,5 -dihydro-1H-thiopyrano[2,3,4-cd]indol-2-yl]ethoxy]butanoic acid” (J Med Chem, 1994)
Values belong to the compound of their own block, whether it stands above or below them.

How the values were obtained:
Rattus norvegicus [1] = experiment: Tested for percentage inhibition of dyspnea (0.5 mg/kg po using methocel) by in vivo in hyperactive rat after 2 hours pretreatment; assay type: functional
Summary of the method: (§1)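 Inbred hyperreactive rats pretreated with methysergide 3 mg/kg iv. Drug given at 0.5 mg/kg po in methocel before ovalbumin challenge. Read-out is % inhibition of dyspnea duration versus litter-mate-matched vehicle controls, n = 6.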

[2] = Bioavailability in rat (dose 5 mg/kg i.v.); assay type: ADME, organism-based; conditions: in vivo, iv
Summary of the method: (§2)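 Rat plasma profiles after dosing the sodium salts either orally at 20 mg/kg in 1% methocel or iv at 5 mg/kg in PEG 200. Bioavailability is calculated as AUCpo/4 × AUCiv.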

Homo sapiens [3] = species on record: Homo sapiens; experiment: Effect on production of LTB4 in human polymorphonuclear leukocytes; assay type: functional
Summary of the method: (§3)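 LTB4 biosynthesis measured in human polymorphonuclear leukocytes activated with Ca2+ ionophore.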

[4] = biological target: T1, Polyunsaturated fatty acid 5-lipoxygenase (Homo sapiens, UniProt P09917); experiment: In vitro inhibition of human 5-Lipoxygenase.
T1 sequence (P09917 whole entry): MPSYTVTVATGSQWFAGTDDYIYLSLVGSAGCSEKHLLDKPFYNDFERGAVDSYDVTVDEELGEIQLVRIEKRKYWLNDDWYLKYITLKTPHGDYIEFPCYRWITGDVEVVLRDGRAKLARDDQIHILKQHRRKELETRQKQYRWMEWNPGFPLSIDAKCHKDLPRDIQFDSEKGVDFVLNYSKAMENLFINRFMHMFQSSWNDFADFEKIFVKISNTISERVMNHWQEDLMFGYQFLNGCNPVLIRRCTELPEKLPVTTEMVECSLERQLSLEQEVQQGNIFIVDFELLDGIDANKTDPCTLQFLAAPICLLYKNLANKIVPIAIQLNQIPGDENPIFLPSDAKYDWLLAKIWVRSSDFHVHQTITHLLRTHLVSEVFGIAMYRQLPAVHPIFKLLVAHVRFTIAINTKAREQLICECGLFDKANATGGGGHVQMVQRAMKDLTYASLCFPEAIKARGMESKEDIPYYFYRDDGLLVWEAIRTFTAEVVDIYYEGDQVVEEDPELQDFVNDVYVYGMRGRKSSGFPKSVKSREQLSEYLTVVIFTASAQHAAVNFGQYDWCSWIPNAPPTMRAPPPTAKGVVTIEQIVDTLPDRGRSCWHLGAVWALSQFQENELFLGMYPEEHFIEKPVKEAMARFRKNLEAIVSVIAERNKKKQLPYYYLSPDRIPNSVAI
Summary of the method: (§4)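 Spectrophotometric assay following 5-H(P)ETE production by the 100000g supernatant (S100) fraction of insect cells overexpressing human 5-LO.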

[5] = Cmax value in rat plasma when administered 20 mg/kg perorally; assay type: ADME, organism-based; set-up: dose 20 mg/kg, route oral; conditions: po; summary of the method: as §2
Rattus norvegicus [6] = experiment: Tested for percentage inhibition of dyspnea (0.5 mg/kg po using methocel) by in vivo in hyperactive rat after 4 hours pretreatment; assay type: functional; summary of the method: as §1
[7] = Tmax value in rat plasma when administered 20 mg/kg perorally; assay type: ADME, organism-based; set-up: dose 20 mg/kg, route oral; conditions: po; summary of the method: as §2
Homo sapiens [8] = species on record: Homo sapiens; experiment: (§5) Effect on production of LTB4 in human polymorphonuclear (HPMN) leukocytes; assay type: functional; summary of the method: as §3
[9] = biological target: T1, Polyunsaturated fatty acid 5-lipoxygenase; experiment: Tested against 5-lipoxygenase; summary of the method: as §4
Rattus norvegicus [10] = species on record: Rattus norvegicus; experiment: Tested for effective inhibition of LTB4 with an 8 hr pretreatment; assay type: functional
[11] = Inhibition of Ascaris antigen induced bronchoconstriction in the conscious squirrel monkey at 0.3 mg/kg dose (Change in airway resistance); assay type: functional
Summary of the method: (§6)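 Allergic conscious squirrel monkeys pretreated with drug for 4 h, then challenged with aerosolized Ascaris antigen (1:25 dilution). Airway resistance (RL) increase and dynamic compliance (Cdyn) decrease recorded; % inhibition versus control, mean ± SEM.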

[12] = Tested for inhibition of Ascaris antigen induced bronchoconstriction in the conscious squirrel monkey at 0.1 mg/kg dose (changes in dynamic compliance); assay type: functional; summary of the method: as §6
Homo sapiens [13] = species on record: Homo sapiens; experiment: Effect on production of LTB4 in human whole blood; assay type: functional
Summary of the method: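 Human whole blood activated with ionophore A23187; inhibition of LTB4 biosynthesis assessed.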

[14] = Tested for inhibition of Ascaris antigen induced bronchoconstriction in the conscious squirrel monkey at 0.3 mg/kg dose (changes in dynamic compliance); assay type: functional; summary of the method: as §6
[15] = Inhibition of Ascaris antigen induced bronchoconstriction in the conscious squirrel monkey at 0.1 mg/kg dose (Change in airway resistance); assay type: functional; summary of the method: as §6
Rattus norvegicus [16] = experiment: In vivo inhibition of LBT4 in a rat pleurisy model with a 6 h pretreatment time; assay type: functional
Summary of the method: (§7)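 Male Sprague-Dawley rats given 0.4 mL of 0.5% carrageenan in saline intrapleurally 16 h before drug. Drug doses ranged from 3 to 0.3 mg/kg. Intrapleural calcium ionophore challenge 6 h after dosing. LTB4 in pleural exudate measured 1 h later; ED50 derived, n = 6/group.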

[17] = Tested for inhibition of Ascaris antigen induced bronchoconstriction in the conscious squirrel monkey at 0.3 mg/kg dose (changes in the airway resistance(); assay type: functional; summary of the method: as §6
Homo sapiens [18] = species on record: Homo sapiens; experiment: as §5
Rattus norvegicus [19] = experiment: In vivo inhibition of LTB4 biosynthesis in a rat pleurisy model with an 6 hr pretreatment time; assay type: functional; summary of the method: as §7

- bioavailability [2]: 35%
- IC50 (Homo sapiens [3]; Homo sapiens): 5 nM
- IC50 [4]: 20 nM
- Cmax [5]: 3.8 µM
- Tmax [7]: 2 h
SMILES: CC1Cc2c(OCc3ccc(-c4ccccc4)cn3)ccc3c2c(c(CCOC(C)C(=O)O)n3Cc2ccc(Cl)cc2)S1 (stereo not given)
- Inhibition (Rattus norvegicus [1]): 53%
- Inhibition (Rattus norvegicus [6]): 2%

- IC50 (Homo sapiens [3]; Homo sapiens): 31 nM
SMILES: CC1Cc2c(OCc3ccc(-c4ccccc4)cn3)ccc3c2c(c(CCOCC(=O)O)n3Cc2ccc(Cl)cc2)S1 (stereo not given)

- IC50 (Homo sapiens [8]): 10 nM
- IC50 [9]: 60 nM
SMILES: CC1Cc2c(OCc3ccc(-c4ccccc4)cn3)ccc3c2c(c(CCOC(C)c2nnn[nH]2)n3Cc2ccc(Cl)cc2)S1 (stereo not given)

- IC50 (Homo sapiens [3]; Homo sapiens): 17 nM
SMILES: CC1Cc2c(OCc3ccc(-c4ccccc4)cn3)ccc3c2c(c(CCSC(C)C(=O)O)n3Cc2ccc(Cl)cc2)S1 (stereo not given)

- IC50 (Homo sapiens [8]): 8 nM
SMILES: CC1Cc2c(OCc3ccc(-c4ccccc4)cn3)ccc3c2c(c(CC(C)(C)Cc2nnn[nH]2)n3Cc2ccc(Cl)cc2)S1 (stereo not given)
- ED50 (Rattus norvegicus [10]): 1.9 mg/kg

- IC50 (Homo sapiens [3]; Homo sapiens): 4.5 nM
- IC50 [4]: 22 nM
SMILES: CC1Cc2c(OCc3ccc(-c4ccccc4)cn3)ccc3c2c(c(CCOC(C)C(=O)NS(C)(=O)=O)n3Cc2ccc(Cl)cc2)S1 (stereo not given)

- IC50 (Homo sapiens [3]; Homo sapiens): 7 nM
- IC50 [4]: 50 nM
SMILES: CC1Cc2c(OCc3ccc(-c4ccccc4)cn3)ccc3c2c(c(CCOC(C)(C)C(=O)O)n3Cc2ccc(Cl)cc2)S1 (stereo not given)

- bioavailability [2]: 88%
- IC50 (Homo sapiens [3]): 7 nM
- IC50 (Homo sapiens [13]): 3800 nM
- IC50 [4]: 22 nM
- Cmax [5]: 5.5 µM
- Tmax [7]: 6 h
SMILES: CCC(OCCc1c2c3c(c(OCc4ccc(-c5ccccc5)cn4)ccc3n1Cc1ccc(Cl)cc1)CC(C)S2)C(=O)O (stereo in doubt; 14d)
- inhibition in vivo at 0.3 mg/kg [11]: 100%
- Inhibition (Rattus norvegicus [1]): 55%
- inhibition in vivo at 0.1 mg/kg [12]: 68%
- inhibition in vivo at 0.3 mg/kg [14]: 100%
- Inhibition (Rattus norvegicus [6]): 51%
- inhibition in vivo at 0.1 mg/kg [15]: 89%
- ED50 (Rattus norvegicus [16]): 0.65 mg/kg

- IC50 (Homo sapiens [3]): 3.5 nM
- IC50 (Homo sapiens [13]): 1800 nM
- IC50 [4]: 13 nM
SMILES: CCC(OCCc1c2c3c(c(OCc4ccc(-c5ccccc5)cn4)ccc3n1Cc1ccc(Cl)cc1)CC(C)S2)C(=O)O (stereo in doubt; 14e)

- IC50 (Homo sapiens [3]): 10 nM
- IC50 (Homo sapiens [13]): 16000 nM
- IC50 [4]: 150 nM
SMILES: CCC(OCCc1c2c3c(c(OCc4ccc(-c5ccccc5)cn4)ccc3n1Cc1ccc(Cl)cc1)CC(C)S2)C(=O)O (stereo in doubt; 14f)

- IC50 (Homo sapiens [3]): 4 nM
- IC50 (Homo sapiens [13]): 1000 nM
- IC50 [4]: 8 nM
SMILES: CCC(OCCc1c2c3c(c(OCc4ccc(-c5ccccc5)cn4)ccc3n1Cc1ccc(Cl)cc1)CC(C)S2)C(=O)O (stereo in doubt; 14g)

- IC50 (Homo sapiens [3]): 17 nM
- IC50 (Homo sapiens [13]): 4800 nM
- IC50 [4]: 80 nM
SMILES: CCC(OCCc1c2c3c(c(OCc4ccc(-c5ccccc5)cn4)ccc3n1Cc1ccc(Cl)cc1)CC(C)S2)C(=O)O (stereo in doubt; 14h)

Second part, the compound before the results:

SMILES: CC1Cc2c(OCc3ccc(-c4ccccc4)cn3)ccc3c2c(c(CCOCCC(=O)O)n3Cc2ccc(Cl)cc2)S1 (stereo not given)
- IC50 (Homo sapiens [3]; Homo sapiens): 11 nM
- IC50 [4]: 105 nM

SMILES: CC[C@H](CSCc1c2c3c(c(OCc4ccc(-c5ccccc5)cn4)ccc3n1Cc1ccc(Cl)cc1)CC(C)S2)C(=O)O (stereo not given in full)
- IC50 (Homo sapiens [3]; Homo sapiens): 12 nM
- IC50 [4]: 120 nM

SMILES: CCC(OCCc1c2c3c(c(OCc4ccc(-c5ccccc5)cn4)ccc3n1Cc1ccc(Cl)cc1)CC(C)S2)C(=O)NS(C)(=O)=O (stereo not given)
- bioavailability [2]: 72%
- IC50 (Homo sapiens [3]; Homo sapiens): 6.5 nM
- IC50 [4]: 20 nM
- Cmax [5]: 4 µM
- Tmax [7]: 4 h

SMILES: CC1Cc2c(OCc3ccc(-c4ccccc4)cn3)ccc3c2c(c(COCC(=O)O)n3Cc2ccc(Cl)cc2)S1 (stereo not given)
- IC50 (Homo sapiens [3]; Homo sapiens): 17 nM

SMILES: CC(CC(=O)O)SCc1c2c3c(c(OCc4ccc(-c5ccccc5)cn4)ccc3n1Cc1ccc(Cl)cc1)CC(C)S2 (stereo not given)
- IC50 (Homo sapiens [3]; Homo sapiens): 50 nM
- IC50 [4]: 70 nM

SMILES: CCC(CSCc1c2c3c(c(OCc4ccc(-c5ccccc5)cn4)ccc3n1Cc1ccc(Cl)cc1)CC(C)S2)C(=O)O (stereo not given)
- IC50 (Homo sapiens [3]; Homo sapiens): 6 nM

SMILES: CC1Cc2c(OCc3ccc(-c4ccccc4)cn3)ccc3c2c(c(CCNC(C)C(=O)O)n3Cc2ccc(Cl)cc2)S1 (stereo not given)
- IC50 (Homo sapiens [3]; Homo sapiens): 1100 nM
- IC50 [4]: 4000 nM

SMILES: CC1Cc2c(OCc3ccc(-c4ccccc4)cn3)ccc3c2c(c(CC(=O)N(C)C(C)C(=O)O)n3Cc2ccc(Cl)cc2)S1 (stereo not given)
- IC50 (Homo sapiens [3]; Homo sapiens): 200 nM
- IC50 [4]: 300 nM

SMILES: CC(=O)N(CCc1c2c3c(c(OCc4ccc(-c5ccccc5)cn4)ccc3n1Cc1ccc(Cl)cc1)CC(C)S2)C(C)C(=O)O (stereo not given)
- IC50 (Homo sapiens [3]; Homo sapiens): 113 nM
- IC50 [4]: 900 nM

SMILES: CC1Cc2c(OCc3ccc(-c4ccccc4)cn3)ccc3c2c(c(CSCC(C)C(=O)O)n3Cc2ccc(Cl)cc2)S1 (stereo not given)
- IC50 (Homo sapiens [3]; Homo sapiens): 20 nM

SMILES: CC1Cc2c(OCc3ccc(-c4ccccc4)cn3)ccc3c2c(c(COCCC(=O)O)n3Cc2ccc(Cl)cc2)S1 (stereo not given)
- IC50 (Homo sapiens [3]; Homo sapiens): 65 nM
- IC50 [4]: 250 nM

SMILES: CC[C@@H](CSCc1c2c3c(c(OCc4ccc(-c5ccccc5)cn4)ccc3n1Cc1ccc(Cl)cc1)CC(C)S2)C(=O)O (stereo not given in full)
- IC50 (Homo sapiens [3]; Homo sapiens): 7 nM
- IC50 [4]: 40 nM

SMILES: CC1Cc2c(OCc3ccc(-c4ccccc4)cn3)ccc3c2c(c(CSCC(=O)O)n3Cc2ccc(Cl)cc2)S1 (stereo not given)
- IC50 (Homo sapiens [3]; Homo sapiens): 15 nM

SMILES: CC1Cc2c(OCc3ccc(-c4ccccc4)cn3)ccc3c2c(c(CSCCC(=O)O)n3Cc2ccc(Cl)cc2)S1 (stereo not given)
- IC50 (Homo sapiens [3]; Homo sapiens): 10 nM
- IC50 [4]: 55 nM

SMILES: CC(C)(C)Sc1c(CC(C)(C)C(=O)O)n(Cc2ccc(Cl)cc2)c2ccc(OCc3ccc4ccccc4n3)cc12 [QUIFLAPON]
- inhibition in vivo at 0.3 mg/kg [14]: 46%
- inhibition in vivo at 0.3 mg/kg [17]: 44%
- IC50 (Homo sapiens [18]): 3 nM
- ED50 (Rattus norvegicus [19]): 0.16 mg/kg

SMILES: CC(c1cc2ccccc2s1)N(O)C(N)=O (stereo not given) [ZILEUTON]
- IC50 (Homo sapiens [13]; Homo sapiens, Blood): 2000 nM
- IC50 (Homo sapiens [8]): 1060 nM
